Experiments:
SF-268 = assay: Compound was evaluated for its in vitro activity in human solid tumor cell line SF-268 measured in a [3H]thymidine incorporation assay; type: functional, cell-based; settings: SF-268, 72 h
Method in brief: (§1)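 Cell lines adapted to RPMI medium, exposed to compound for 72 h at 37 °C under 5% CO2. Methyl-[3H]-thymidine (0.5 μCi) added for the final 16 h, then incorporation measured. Antiproliferative IC50 (μM) reported.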

MCF7 = assay: Compound was evaluated for its in vitro activity in human solid tumor cell line MCF-7 measured in a [3H]thymidine incorporation assay; type: functional, cell-based; settings: MCF7, 72 h; method in brief: as §1
NCI-H460 = assay: Compound was evaluated for its in vitro activity in human solid tumor cell line H-460 measured in a [3H]thymidine incorporation assay; type: functional, cell-based; settings: NCI-H460, 72 h; method in brief: as §1
MRC5 = assay: Cytotoxicity of compound was evaluated against MRC-5 cell line.; type: functional; settings: Homo sapiens

Compound | IC50 (SF-268) [µM] | IC50 (MCF7) [µM] | IC50 (NCI-H460) [µM] | CC50 (MRC5) [mg/L]
Nc1nc(NC2CC2)c2ncn(C[C@@H]3CC[C@@H](P(=O)(O)O)O3)c2n1 | > 100 | > 100 | > 100 | –
Nc1nc(N)c2ncn(C[C@@H]3CC[C@@H](P(=O)(O)O)O3)c2n1 | > 100 | 52 | 57 | –
Nc1nc(O)c2ncn(C[C@H]3O[C@@H](P(=O)(O)O)[C@H](O)[C@@H]3O)c2n1 | > 100 | > 100 | > 100 | –
N.Nc1nc(O)c2ncn(C[C@@H]3CC[C@@H](P(=O)(O)O)O3)c2n1 | > 100 | > 100 | 64 | 28
Nc1nc(NC2CC2)c2ncn(C[C@H]3O[C@@H](P(=O)(O)O)C[C@@H]3O)c2n1 | 28 | 48 | 20 | –

More lines, main results first:

IC50 (SF-268) [µM] | IC50 (MCF7) [µM] | IC50 (NCI-H460) [µM] | Compound | CC50 (MRC5) [mg/L]
44 | > 12 | 7.1 | Nc1nc(O)c2ncn(C[C@H]3O[C@@H](P(=O)(O)O)C[C@H]3F)c2n1 | –
13 | 53 | 30 | Nc1nc(O)c2ncn(C[C@H]3O[C@H](P(=O)(O)O)C[C@@H]3O)c2n1 | –
2.4 | 5.6 | 7.6 | CO[C@H]1C[C@H](P(=O)(O)O)O[C@@H]1Cn1cnc2c(O)nc(N)nc21 | –
1.2 | 1.4 | 0.71 | Nc1nc(N)c2ncn(C[C@H]3O[C@@H](P(=O)(O)O)C[C@@H]3O)c2n1 | –
> 100 | > 100 | 44 | Nc1nc(O)c2ncn(C[C@H]3O[C@@H](P(=O)(O)O)C[C@@H]3F)c2n1 | –
0.14 | 0.67 | 0.53 | Nc1nc(O)c2ncn(C[C@H]3O[C@@H](P(=O)(O)O)C[C@@H]3O)c2n1 | –
> 100 | 67 | 40 | Nc1nc(O)c2ncn(C[C@@H]3CC[C@H](P(=O)(O)O)O3)c2n1 | > 10

Source: ChEMBL document CHEMBL1134930, “Novel nucleotide phosphonate analogues with potent antitumor activity” (Bioorg Med Chem Lett, 2002)
